Measurements gathered from unrelated publications.
Lines come from different studies, so protocols differ.
Target: cGMP-dependent protein kinase 2 (PRKG2, Homo sapiens, UniProt Q13237)
Sequence (Q13237 1-762, as in one of the studies): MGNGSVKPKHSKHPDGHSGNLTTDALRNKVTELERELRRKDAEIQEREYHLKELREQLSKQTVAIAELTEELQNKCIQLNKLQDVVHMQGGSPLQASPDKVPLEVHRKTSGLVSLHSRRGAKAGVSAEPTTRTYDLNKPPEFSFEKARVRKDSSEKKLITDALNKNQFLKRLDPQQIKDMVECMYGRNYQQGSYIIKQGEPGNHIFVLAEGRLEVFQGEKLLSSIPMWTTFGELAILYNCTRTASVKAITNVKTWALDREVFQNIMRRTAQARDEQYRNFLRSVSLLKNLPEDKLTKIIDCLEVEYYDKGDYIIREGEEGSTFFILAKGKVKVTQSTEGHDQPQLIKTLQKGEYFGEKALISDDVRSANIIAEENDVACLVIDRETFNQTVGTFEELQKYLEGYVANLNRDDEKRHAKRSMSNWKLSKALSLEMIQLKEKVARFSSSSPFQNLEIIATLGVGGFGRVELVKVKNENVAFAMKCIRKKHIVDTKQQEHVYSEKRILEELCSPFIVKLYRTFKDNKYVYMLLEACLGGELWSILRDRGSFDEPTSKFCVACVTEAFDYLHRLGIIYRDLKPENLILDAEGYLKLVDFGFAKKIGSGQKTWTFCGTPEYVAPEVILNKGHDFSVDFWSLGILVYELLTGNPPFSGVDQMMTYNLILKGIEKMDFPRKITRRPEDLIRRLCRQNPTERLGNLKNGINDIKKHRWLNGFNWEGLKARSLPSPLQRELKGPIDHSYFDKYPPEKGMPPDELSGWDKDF

SMILES	read-out	method	concentration	remaining binding
FC(F)(F)Oc1cccc(-c2cnc3ccc(-c4ccncc4)nn23)c1	cell-free assay	competition with immobilised ligand	5 µM	88%
CCC(=O)N[C@H]1CC[C@@H](C(=O)N(C)c2ccc(-c3nc4ccccc4o3)cc2)C1	cell-free assay	competition with immobilised ligand	1 µM	100%
N[C@@H]1CCN(c2nccc(-c3cnn4ncccc34)n2)C1	binding		1 µM	100%
O=C(c1ccc(Nc2ncc(Cl)c(-c3ccc(Cl)s3)n2)cc1)N1CCC(N2CCCC2)CC1	binding	competition with immobilised ligand	1 µM	42%
Nc1ncc2c(n1)-c1c([nH]c3ccc(C#CC4CC4)cc13)CCCC2	binding	competition with immobilised ligand	1 µM	80%
COc1cnc(Nc2cccc(S(N)(=O)=O)c2)nc1N1CCN(c2ccccc2)C(=O)C1	binding	competition with immobilised ligand	1 µM	100%
CN(C)c1nccc(-c2cnn3ncccc23)n1	binding		1 µM	100%
O=C(c1ccc(Nc2nccc(-c3cc4ccccc4s3)n2)cc1)N1CCC(N2CCCC2)CC1	binding	competition with immobilised ligand	1 µM	33%
C[C@@H](c1ccc(-n2cnc3c(N)ncnc32)cc1)N1CCc2nn(C)c(Cc3ccccc3)c2C1=O	binding	competition with immobilised ligand	0.1 µM	73%
CN(CCCC(F)(F)F)c1nccc(-c2cnn3ncccc23)n1	binding		1 µM	96%
NS(=O)(=O)c1cc(NC(=O)C2(c3ccccc3Cl)CC2)ccc1Oc1cccc(Cl)c1	cell-free assay	competition with immobilised ligand	1 µM	100%
O=C(Nc1c[nH]nc1C(=O)NC1CCNCC1)c1cc(F)cc(F)c1	binding	competition with immobilised ligand	1 µM	91%
CCC(=N\O)/C(C)=C/c1ccc(F)cc1	cell-free assay	competition with immobilised ligand	1 µM	79%
F[C@@H]1CCN(c2nccc(-c3cnn4ncccc34)n2)C1	binding		1 µM	93%
C[C@H](c1ccc(F)cc1)N(Cc1cccc(C(=O)O)c1)C(=O)c1cnc2ccccc2c1	cell-free assay	competition with immobilised ligand	1 µM	100%
COc1ccnn2ncc(-c3ccnc(N(C)C)n3)c12	binding		1 µM	100%
CN(C)C(=O)Cn1cc(-c2nc(C3(c4ccc(-c5cnc(N)nc5)cc4)CC3)no2)cn1	cell-free assay	competition with immobilised ligand	1 µM	100%
c1cncc(-c2cccc(Nc3nccc(NC4CCCCC4)n3)c2)c1	binding	competition with immobilised ligand	10 µM	74%
C[C@@H]1CCN(c2nccc(-c3cnn4ncccc34)n2)C1	binding		1 µM	81%
O=C(c1ccc(Nc2ncc(Cl)c(-c3cc4ccccc4s3)n2)cc1)N1CCC(N2CCCC2)CC1	binding	competition with immobilised ligand	1 µM	13%
O=C1NC(c2ccccn2)Sc2ccccc21 (stereo not shown)	cell-free assay	competition with immobilised ligand	1 µM	90%
COc1cnc(Nc2cccc(S(N)(=O)=O)c2)nc1N1CCN(c2ccccc2)CC1	binding	competition with immobilised ligand	1 µM	92%
